Assay results as given in ChEMBL document CHEMBL2016531, “Identification of NAE Inhibitors Exhibiting Potent Activity in Leukemia Cells: Exploring the Structural Determinants of NAE Specificity” (ACS Med Chem Lett, 2011).
Activity calls are given as the source filed them. The rule behind the calls is not given here.

Columns and labels:
[1] = target: SUMO-activating enzyme (Homo sapiens) (UniProt Q9UBE0+Q9UBT2); assay: Inhibition of human recombinant SAE1/2 assessed as inhibition of SUMO1-UbcH9 complex formation at 0.001 to 10 uM after 1.5 hrs by Western blot analysis; assay type: protein-complex assay
In short: (§1)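 Cell-free gel assay. Purified human recombinant E1 incubated with its matching Ub/Ubl and E2 in 50 mM HEPES pH 7.4, 5 mM MgCl2, 1–20 μM ATP. Inhibitor at 0, 0.001, 0.01, 0.1, 1 or 10 μM, 1.5 h at room temperature. Products resolved by SDS-PAGE, immunoblotted and detected by ECL; densitometry used for semiquantitation.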

[2] = target: Epidermal growth factor receptor (Homo sapiens) (UniProt P00533); assay: Inhibition of EGFR assessed as remaining activity at 0.1 uM by radiolabeled kinase assay relative to control
Chain of Epidermal growth factor receptor (Homo sapiens) (P00533 whole entry): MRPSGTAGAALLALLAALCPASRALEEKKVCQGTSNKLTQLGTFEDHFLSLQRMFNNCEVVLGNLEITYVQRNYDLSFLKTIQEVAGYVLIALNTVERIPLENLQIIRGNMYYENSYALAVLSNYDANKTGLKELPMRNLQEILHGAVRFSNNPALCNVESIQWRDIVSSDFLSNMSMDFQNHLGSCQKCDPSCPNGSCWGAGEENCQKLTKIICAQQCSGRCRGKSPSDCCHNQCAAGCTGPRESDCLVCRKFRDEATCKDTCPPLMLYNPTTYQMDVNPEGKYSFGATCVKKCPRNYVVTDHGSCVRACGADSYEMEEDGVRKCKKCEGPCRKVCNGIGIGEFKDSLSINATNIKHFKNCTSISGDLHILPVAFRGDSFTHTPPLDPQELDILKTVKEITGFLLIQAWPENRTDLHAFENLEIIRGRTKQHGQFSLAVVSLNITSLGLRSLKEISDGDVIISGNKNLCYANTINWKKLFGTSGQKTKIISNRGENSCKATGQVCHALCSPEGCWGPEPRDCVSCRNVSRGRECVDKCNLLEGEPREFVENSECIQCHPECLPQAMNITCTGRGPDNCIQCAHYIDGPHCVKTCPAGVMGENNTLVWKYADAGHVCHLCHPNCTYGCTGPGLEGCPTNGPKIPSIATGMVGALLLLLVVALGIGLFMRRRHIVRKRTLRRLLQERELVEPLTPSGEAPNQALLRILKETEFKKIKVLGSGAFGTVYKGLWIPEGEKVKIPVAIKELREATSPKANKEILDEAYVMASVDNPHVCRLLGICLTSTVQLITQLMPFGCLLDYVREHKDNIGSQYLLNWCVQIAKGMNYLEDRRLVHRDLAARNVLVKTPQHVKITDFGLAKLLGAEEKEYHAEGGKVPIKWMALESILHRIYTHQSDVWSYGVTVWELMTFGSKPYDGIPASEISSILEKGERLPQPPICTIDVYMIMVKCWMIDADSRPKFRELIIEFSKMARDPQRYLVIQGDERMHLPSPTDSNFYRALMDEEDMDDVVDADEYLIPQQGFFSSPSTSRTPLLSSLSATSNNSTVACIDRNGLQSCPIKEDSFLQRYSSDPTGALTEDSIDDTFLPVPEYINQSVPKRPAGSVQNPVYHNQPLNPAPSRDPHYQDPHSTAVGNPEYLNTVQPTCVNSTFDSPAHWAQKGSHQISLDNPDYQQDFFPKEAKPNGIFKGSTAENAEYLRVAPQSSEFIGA

[3] = target: T1, Tyrosine-protein kinase JAK3 (Homo sapiens) (UniProt P52333); assay: Inhibition of JAK3 assessed as remaining activity at 0.1 uM by radiolabeled kinase assay relative to control
T1 sequence (whole entry): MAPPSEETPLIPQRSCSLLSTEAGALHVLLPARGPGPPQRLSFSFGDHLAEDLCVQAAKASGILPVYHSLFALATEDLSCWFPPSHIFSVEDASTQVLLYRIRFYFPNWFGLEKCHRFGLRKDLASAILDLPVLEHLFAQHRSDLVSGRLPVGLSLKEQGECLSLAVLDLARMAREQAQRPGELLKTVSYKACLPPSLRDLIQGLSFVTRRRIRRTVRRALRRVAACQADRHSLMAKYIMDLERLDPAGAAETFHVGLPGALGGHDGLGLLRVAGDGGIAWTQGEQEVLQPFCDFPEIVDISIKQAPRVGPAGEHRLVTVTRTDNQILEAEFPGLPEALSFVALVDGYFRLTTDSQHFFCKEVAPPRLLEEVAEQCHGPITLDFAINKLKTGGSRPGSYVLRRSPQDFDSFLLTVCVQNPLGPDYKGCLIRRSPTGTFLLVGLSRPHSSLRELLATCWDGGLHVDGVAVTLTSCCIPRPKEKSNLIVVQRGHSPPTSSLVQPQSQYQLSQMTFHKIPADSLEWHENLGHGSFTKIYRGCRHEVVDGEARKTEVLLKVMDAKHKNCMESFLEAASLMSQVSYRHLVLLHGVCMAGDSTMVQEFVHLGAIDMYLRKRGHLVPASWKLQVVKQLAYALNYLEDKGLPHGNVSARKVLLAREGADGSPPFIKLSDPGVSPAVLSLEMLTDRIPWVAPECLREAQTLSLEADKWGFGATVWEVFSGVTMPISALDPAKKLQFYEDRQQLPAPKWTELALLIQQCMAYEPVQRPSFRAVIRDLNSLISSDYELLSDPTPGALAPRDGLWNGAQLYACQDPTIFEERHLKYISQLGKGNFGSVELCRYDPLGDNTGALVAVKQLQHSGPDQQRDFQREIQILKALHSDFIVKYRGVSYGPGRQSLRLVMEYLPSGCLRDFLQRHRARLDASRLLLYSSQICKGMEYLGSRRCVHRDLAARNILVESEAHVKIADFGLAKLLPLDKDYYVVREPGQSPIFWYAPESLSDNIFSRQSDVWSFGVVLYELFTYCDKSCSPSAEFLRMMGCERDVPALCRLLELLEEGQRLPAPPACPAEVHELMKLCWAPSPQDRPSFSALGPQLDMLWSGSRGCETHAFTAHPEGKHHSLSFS

[4] = Inhibition of human recombinant NAE assessed as inhibition of NEDD8-UbcH12 complex formation after 1.5 hrs by Western blot analysis; in short: as §1
[5] = target: T2, NEDD8-activating enzyme E1 catalytic subunit (Homo sapiens) (UniProt Q8TBC4); assay: Inhibition of UBA3-mediated NEDD8 activation at […] after 1.5 hrs by Western blot analysis
T2 sequence (whole entry): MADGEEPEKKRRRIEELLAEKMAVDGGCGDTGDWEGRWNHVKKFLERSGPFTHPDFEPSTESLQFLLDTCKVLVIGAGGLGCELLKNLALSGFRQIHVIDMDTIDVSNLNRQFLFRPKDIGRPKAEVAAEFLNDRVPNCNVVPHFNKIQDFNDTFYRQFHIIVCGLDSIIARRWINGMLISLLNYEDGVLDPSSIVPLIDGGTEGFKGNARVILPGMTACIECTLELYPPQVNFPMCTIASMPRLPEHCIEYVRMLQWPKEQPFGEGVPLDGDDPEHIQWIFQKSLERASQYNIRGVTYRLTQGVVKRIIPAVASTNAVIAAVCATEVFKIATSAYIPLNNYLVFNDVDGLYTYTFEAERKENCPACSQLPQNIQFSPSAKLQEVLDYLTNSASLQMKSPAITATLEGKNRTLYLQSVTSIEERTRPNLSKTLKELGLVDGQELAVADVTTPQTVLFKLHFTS

Homo sapiens = species: Homo sapiens; assay: Inhibition of human recombinant NAE assessed as inhibition of NEDD8-UbcH12 complex formation at 1 nM after 1.5 hrs by Western blot analysis; in short: as §1
[6] = target: Tyrosine-protein kinase ABL1 (Homo sapiens) (UniProt P00519); assay: Inhibition of ABL assessed as remaining activity at 0.1 uM by radiolabeled kinase assay relative to control
Chain of Tyrosine-protein kinase ABL1 (Homo sapiens) (P00519 whole entry): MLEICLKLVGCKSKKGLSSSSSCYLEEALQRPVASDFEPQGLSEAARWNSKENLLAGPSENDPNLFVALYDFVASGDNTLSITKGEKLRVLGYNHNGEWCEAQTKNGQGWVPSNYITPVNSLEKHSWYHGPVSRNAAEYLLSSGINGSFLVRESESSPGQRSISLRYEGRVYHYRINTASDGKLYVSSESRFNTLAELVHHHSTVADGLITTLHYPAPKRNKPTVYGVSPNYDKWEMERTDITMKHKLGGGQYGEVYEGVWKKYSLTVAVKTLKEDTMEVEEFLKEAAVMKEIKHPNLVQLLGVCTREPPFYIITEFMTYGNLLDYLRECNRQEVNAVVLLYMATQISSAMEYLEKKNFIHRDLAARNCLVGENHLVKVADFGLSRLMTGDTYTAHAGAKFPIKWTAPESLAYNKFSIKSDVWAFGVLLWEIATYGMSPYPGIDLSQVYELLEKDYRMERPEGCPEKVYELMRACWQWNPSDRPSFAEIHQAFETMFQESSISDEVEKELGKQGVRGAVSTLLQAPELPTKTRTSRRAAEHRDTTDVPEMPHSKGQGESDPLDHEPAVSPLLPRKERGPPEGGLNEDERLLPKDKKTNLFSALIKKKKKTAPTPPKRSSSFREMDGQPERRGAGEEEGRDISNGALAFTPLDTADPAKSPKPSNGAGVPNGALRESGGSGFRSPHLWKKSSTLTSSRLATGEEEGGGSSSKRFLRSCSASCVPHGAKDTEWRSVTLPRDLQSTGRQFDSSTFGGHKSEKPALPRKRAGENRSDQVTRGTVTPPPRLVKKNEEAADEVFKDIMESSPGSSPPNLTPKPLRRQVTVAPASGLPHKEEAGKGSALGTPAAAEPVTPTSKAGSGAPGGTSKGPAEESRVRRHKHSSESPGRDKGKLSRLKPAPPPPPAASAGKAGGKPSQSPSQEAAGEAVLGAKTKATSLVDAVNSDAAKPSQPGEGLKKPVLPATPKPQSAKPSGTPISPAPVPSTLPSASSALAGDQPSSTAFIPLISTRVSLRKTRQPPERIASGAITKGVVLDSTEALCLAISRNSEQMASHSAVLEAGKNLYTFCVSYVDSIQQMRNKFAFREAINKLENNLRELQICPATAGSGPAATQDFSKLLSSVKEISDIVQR

[7] = target: Tyrosine-protein kinase JAK1 (Homo sapiens) (UniProt P23458); assay: Inhibition of JAK1 assessed as remaining activity at 0.1 uM by radiolabeled kinase assay relative to control
K562 [8] = assay: Antiproliferative activity against human K562 cells after 72 hrs by CellTiter-Glo assay; assay type: functional, cell-based; conditions: K562, 72 h
In short: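 K562 leukemia cells exposed to increasing concentrations for 72 h; growth and viability read by CellTiter-Glo luminescence.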

[9] = target: Calcium/calmodulin-dependent protein kinase type II subunit beta (Homo sapiens) (UniProt Q13554); assay: Inhibition of CAMK2b assessed as remaining activity at 0.1 uM by radiolabeled kinase assay relative to control
Chain of Calcium/calmodulin-dependent protein kinase type II subunit beta (Homo sapiens) (Q13554 whole entry): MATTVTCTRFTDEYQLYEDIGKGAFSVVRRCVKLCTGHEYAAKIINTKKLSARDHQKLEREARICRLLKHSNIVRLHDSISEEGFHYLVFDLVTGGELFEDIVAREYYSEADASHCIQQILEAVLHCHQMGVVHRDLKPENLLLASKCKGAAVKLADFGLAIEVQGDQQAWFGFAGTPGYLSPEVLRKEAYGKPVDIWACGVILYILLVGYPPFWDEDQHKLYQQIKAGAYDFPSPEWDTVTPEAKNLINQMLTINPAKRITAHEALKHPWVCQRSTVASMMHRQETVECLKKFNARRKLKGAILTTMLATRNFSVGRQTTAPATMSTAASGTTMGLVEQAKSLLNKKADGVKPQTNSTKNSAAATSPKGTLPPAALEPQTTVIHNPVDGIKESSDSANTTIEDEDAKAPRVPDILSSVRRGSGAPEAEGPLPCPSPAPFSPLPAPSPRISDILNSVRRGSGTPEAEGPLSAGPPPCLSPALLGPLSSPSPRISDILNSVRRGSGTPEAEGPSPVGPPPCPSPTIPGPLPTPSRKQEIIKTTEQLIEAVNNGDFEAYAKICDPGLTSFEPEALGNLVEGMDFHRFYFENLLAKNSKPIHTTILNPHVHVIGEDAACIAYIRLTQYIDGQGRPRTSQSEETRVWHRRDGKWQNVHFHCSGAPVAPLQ

[10] = target: Cyclin-dependent kinase 1/cyclin B1 (Homo sapiens) (UniProt P06493+P14635); assay: Inhibition of CDK1/cyclin B assessed as remaining activity at 0.1 uM by radiolabeled kinase assay relative to control; assay type: protein-complex assay
Chain of Cyclin-dependent kinase 1/cyclin B1 (Homo sapiens) (P06493 whole entry, looked up): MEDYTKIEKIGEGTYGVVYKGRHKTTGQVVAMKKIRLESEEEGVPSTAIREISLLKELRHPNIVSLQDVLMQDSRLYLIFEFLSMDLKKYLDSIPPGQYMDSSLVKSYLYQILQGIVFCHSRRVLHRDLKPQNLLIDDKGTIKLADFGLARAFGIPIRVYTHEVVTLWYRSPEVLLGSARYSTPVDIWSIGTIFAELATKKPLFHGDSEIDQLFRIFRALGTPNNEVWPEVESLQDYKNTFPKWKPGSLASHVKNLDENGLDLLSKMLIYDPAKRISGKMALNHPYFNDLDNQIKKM
Chain of Cyclin-dependent kinase 1/cyclin B1 (Homo sapiens) (P14635 whole entry, looked up): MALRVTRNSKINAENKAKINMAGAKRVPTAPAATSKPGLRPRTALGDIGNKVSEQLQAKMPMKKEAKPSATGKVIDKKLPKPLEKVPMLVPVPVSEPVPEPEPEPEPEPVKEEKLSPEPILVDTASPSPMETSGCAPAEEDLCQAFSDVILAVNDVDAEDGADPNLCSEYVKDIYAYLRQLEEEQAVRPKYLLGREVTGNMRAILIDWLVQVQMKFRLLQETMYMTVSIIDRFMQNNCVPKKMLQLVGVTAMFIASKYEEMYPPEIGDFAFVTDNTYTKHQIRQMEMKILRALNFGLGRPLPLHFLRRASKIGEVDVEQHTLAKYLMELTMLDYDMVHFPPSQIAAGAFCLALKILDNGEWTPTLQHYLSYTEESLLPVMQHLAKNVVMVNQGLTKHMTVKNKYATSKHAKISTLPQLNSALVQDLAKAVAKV

K562 [11] = assay: Inhibition of NAE in human K562 cells assessed as inhibition of NEDD8-cullin complex formation at 1 to 1000 nM after 24 hrs by immunoblotting; assay type: cell-based
In short: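 K562 cells treated with increasing concentrations for 24 h, then harvested. Total cellular protein isolated and NEDD8–cullin conjugates detected by immunoblotting.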

[12] = target: Ubiquitin-like modifier-activating enzyme 5 (Homo sapiens) (UniProt Q9GZZ9); assay: Inhibition of human recombinant UBA5 assessed as inhibition of […]-UFM1 complex formation at 10 uM after 1.5 hrs by Western blot analysis; in short: as §1
Chain of Ubiquitin-like modifier-activating enzyme 5 (Homo sapiens) (Q9GZZ9 whole entry): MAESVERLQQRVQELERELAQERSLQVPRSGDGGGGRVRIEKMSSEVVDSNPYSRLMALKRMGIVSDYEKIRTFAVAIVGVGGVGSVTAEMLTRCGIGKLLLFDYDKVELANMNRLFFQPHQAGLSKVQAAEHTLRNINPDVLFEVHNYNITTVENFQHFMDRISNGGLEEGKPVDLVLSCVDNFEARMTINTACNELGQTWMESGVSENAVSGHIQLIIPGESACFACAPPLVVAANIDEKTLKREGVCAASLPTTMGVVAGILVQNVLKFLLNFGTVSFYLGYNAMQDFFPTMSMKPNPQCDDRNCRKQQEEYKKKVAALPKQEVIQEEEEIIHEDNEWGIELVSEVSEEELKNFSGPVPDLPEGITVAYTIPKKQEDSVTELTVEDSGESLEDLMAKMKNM

[13] = target: High affinity nerve growth factor receptor (Homo sapiens) (UniProt P04629); assay: Inhibition of TRKA assessed as remaining activity at 0.1 uM by radiolabeled kinase assay relative to control
Chain of High affinity nerve growth factor receptor (Homo sapiens) (P04629 33-796 limits assumed): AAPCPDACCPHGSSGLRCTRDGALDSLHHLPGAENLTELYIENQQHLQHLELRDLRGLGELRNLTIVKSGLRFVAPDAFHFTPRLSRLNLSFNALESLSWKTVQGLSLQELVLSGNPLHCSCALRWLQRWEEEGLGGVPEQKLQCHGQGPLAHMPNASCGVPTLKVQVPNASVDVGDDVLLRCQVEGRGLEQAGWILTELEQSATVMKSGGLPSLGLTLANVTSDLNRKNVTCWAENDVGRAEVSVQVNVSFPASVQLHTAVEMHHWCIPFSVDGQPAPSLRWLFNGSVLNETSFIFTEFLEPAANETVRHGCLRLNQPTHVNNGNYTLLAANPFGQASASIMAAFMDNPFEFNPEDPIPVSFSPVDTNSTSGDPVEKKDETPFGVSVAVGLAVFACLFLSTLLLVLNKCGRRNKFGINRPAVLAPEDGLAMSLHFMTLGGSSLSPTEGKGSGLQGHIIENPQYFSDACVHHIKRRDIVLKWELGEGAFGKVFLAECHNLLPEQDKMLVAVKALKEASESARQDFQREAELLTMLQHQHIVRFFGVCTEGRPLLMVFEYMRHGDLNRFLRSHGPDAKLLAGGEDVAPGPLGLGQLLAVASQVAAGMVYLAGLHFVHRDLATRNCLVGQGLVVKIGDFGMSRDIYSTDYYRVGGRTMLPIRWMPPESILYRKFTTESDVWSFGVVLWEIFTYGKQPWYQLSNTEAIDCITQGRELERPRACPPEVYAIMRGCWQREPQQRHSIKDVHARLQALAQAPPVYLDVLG

[14] = target: Dual specificity mitogen-activated protein kinase kinase 1 (Homo sapiens) (UniProt Q02750); assay: Inhibition of MEK1 assessed as remaining activity at 0.1 uM by radiolabeled kinase assay relative to control

inhibition [1]: Active | Activity [2]: 98.9% | Activity [3]: 94% | IC50 [4]: < 10 nM | inhibition [5]: Active | inhibition (Homo sapiens): > 70% | Activity [6]: 102% | Activity [7]: 99.3% | EC50 (K562 [8]): 160 nM | Activity [9]: 101% | Activity [10]: 114% | inhibition [12]: inactive | Activity [13]: 109% | Activity [14]: 123%
SMILES: CCCCCCNc1ncnc2c1ncn2[C@@H]1O[C@H](COS(N)(=O)=O)[C@@H](O)[C@H]1O
inhibition (K562 [11]): Active
